What all share (type): functional
A short description of experiment [1]: Inhibition of lymphocyte proliferation in vitro by 25 uM. The note with it: Homo sapiens.
Experiment [2] in a line: Percent inhibition against incorporation of [3H]-thymidine in Human mixed lymphocyte reaction at a concentration of 25 uM.
Experiment [3] is described as follows: Effective dose against inhibitory potency in Human mixed lymphocyte reaction. The conditions noted are these: read-out: ED50 (the source's name). In a few lines: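 Human MLR: responder lymphocytes and mitomycin-C-treated stimulator lymphocytes, isolated on Ficoll-Metrizoate (10^5 each), cultured in triplicate in RPMI 1640 with 2 mM glutamine, 10 mM HEPES and 20% (final) pooled human AB serum plus drug. Incubation 5 days at 37 °C under 5% CO2/95% air. [3H]thymidine incorporation read; ED50 taken from a graph of ≥4 points, each the mean of 3–10 experiments.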

Experiment [4] can be described thus: Percent inhibition against incorporation of [3H]thymidine in Human mixed lymphocyte reaction at a concentration of 10 uM.
Experiment [5] can be described thus: Inhibition of human mixed leukocyte proliferation in vitro; Not determined. The note with it: read-out: ED50 (the source's name).
A short description of experiment [6]: Percent inhibition against incorporation of [3H]thymidine in Human mixed lymphocyte reaction at a concentration of 50 uM.

This is an account of results in ChEMBL document CHEMBL1129365, “Rational design of novel immunosuppressive drugs: analogues of azathioprine lacking the 6-mercaptopurine substituent retain or have enhanced immunosuppressive effects” (1996).

One may read the inhibition as the relative decrease from the control value, in per cent. In experiment [1], `Cc1ccc2[nH]c(Sc3c([N+](=O)[O-])ncn3C)nc2c1` gave an inhibition at 25 µM of 86%.

For the compound `Cn1cnc([N+](=O)[O-])c1Sc1ccccn1`, at 25 µM the inhibition in experiment [2] was 76%.

Consider `Cc1cc(C)nc(Sc2c([N+](=O)[O-])ncn2C)n1`, for which testing at 25 µM in experiment [1] gave an inhibition of 47%.

Consider `Cn1ccnc1Sc1c([N+](=O)[O-])ncn1C`, for which the EC50 in experiment [3] was 3.15 µM. The inhibition at 10 µM in experiment [4] turned out to be 82%. The compound further gave an inhibition at 25 µM in experiment [1] of 100%.

Regarding `Cn1cnc([N+](=O)[O-])c1Sc1[nH]cnc2nc(O)nc1-2`, the EC50 in experiment [5] turned out to be 24 µM. In experiment [2], the inhibition at 25 µM worked out at 50%.

In experiment [6], `Cn1cnc([N+](=O)[O-])c1Sc1nc2cc(Cl)c(F)cc2[nH]1` yielded an inhibition at 50 µM of 59%.

As to `Cn1cnc([N+](=O)[O-])c1Sc1ncnc2[nH]cnc12` [AZATHIOPRINE], in experiment [3], the EC50 worked out at 7.9 µM. Also, the inhibition at 25 µM in experiment [2] was 79%.

Take `COc1cc2nc(Sc3c([N+](=O)[O-])ncn3C)[nH]c2cc1OC`: the inhibition at 25 µM in experiment [1] turned out to be 94%.

Consider `COc1ccc(OC)c2[nH]c(Sc3c([N+](=O)[O-])ncn3C)nc12`, for which testing at 25 µM in experiment [1] gave an inhibition of 41%.

`Cn1cnc([N+](=O)[O-])c1Sc1ncccn1`: in experiment [1], the inhibition at 25 µM stood at 47%.

`Cn1cnc([N+](=O)[O-])c1Sc1ccccc1C(=O)O` came in with an inhibition at 25 µM in experiment [2] of 34%.

Regarding `Cn1cnc([N+](=O)[O-])c1Sc1ccccc1N`, testing at 25 µM in experiment [1] gave an inhibition of 21%.

For the compound `Cn1cnc([N+](=O)[O-])c1Sc1nc[nH]n1`, the EC50 in experiment [3] is 14 µM. The same compound had an inhibition at 25 µM in experiment [1] of 58%.

`Cn1cnc([N+](=O)[O-])c1Sc1nc2ccccc2o1`: the inhibition at 25 µM in experiment [2] was found to be 87%.

Take `CCn1c(C)nc([N+](=O)[O-])c1Sc1nncn1C`: the EC50 in experiment [3] was 2.5 µM. Further, testing at 10 µM in experiment [4] gave an inhibition of 98%. This compound displayed an inhibition at 25 µM in experiment [1] of 100%.

With `Cn1cnnc1Sc1c([N+](=O)[O-])ncn1C`, the EC50 in experiment [3] amounted to 2.7 µM. This compound also came in with an inhibition at 10 µM in experiment [4] of 98%. In experiment [1], this compound had an inhibition at 25 µM of 100%.

In turn, `Cn1cnc([N+](=O)[O-])c1Sc1nc2ccccc2s1` came in with an inhibition at 25 µM in experiment [2] of 27%.

The compound `Cn1cnc([N+](=O)[O-])c1Sc1nccc(O)n1` showed an inhibition at 25 µM in experiment [1] of 29%.

As for `Cc1cc(C)cc(Sc2c([N+](=O)[O-])ncn2C)c1`, the inhibition at 25 µM in experiment [2] worked out at 47%.

Regarding `Cn1cnc([N+](=O)[O-])c1SC1=NCCS1`, the inhibition at 25 µM in experiment [1] was determined as 100%.

In the case of `Cn1cnc([N+](=O)[O-])c1Sc1nc2ccccc2[nH]1`, in experiment [1], 25 µM produced 90% inhibition.

The compound `CCOC(=O)CSc1c([N+](=O)[O-])ncn1C` gave an inhibition at 25 µM in experiment [2] of 65%.

As to `Cn1cnc([N+](=O)[O-])c1Sc1ncc[nH]1`, in experiment [3], the EC50 was determined as 2.8 µM. Besides, in experiment [4], the inhibition at 10 µM amounted to 89%. In experiment [1], this compound returned an inhibition at 25 µM of 100%.

The compound `Cn1cnc([N+](=O)[O-])c1Sc1nc2cc([N+](=O)[O-])ccc2[nH]1` returned an inhibition at 25 µM in experiment [1] of 2%.

Consider `CCn1c(C)nc([N+](=O)[O-])c1Sc1nccn1C`, for which the EC50 in experiment [3] was determined as 2.9 µM. This compound gave an inhibition at 10 µM in experiment [4] of 98%. Moreover, at 25 µM the inhibition in experiment [1] was 100%.
